Measurements pooled from the literature.
Lines come from different studies, so protocols differ.
Read-out: enzyme activity
Action: inhibitor
FLT3: Receptor-type tyrosine-protein kinase FLT3 (FLT3, Homo sapiens, UniProt P36888)

Structure (SMILES) | target | assay | conditions | inhibition
CCOc1cc(-c2nncn2C)ccc1Nc1ncc2cc(C)nc(NCC(C)(C)C)c2n1 | FLT3 | FRET | 1 µM | 54%
Cn1cncc1C1=CN(c2ncnc3[nH]cnc23)CCS1 | FLT3 | radiometric | 50 nM | 22.2%
CNC(=O)c1ccccc1Nc1cc(Nc2ccc(N3CCOCC3)cc2OC)ncc1C(F)(F)F | FLT3 | – | 0.1 µM | > 50%
CC/C(=N\NC(=O)NCc1cccc(O)c1)c1ccc(O)c(C)c1O | FLT3 | – | 0.1 µM | 6%
COc1cc2ncnc(Nc3ccc(Oc4ccccc4)cc3C)c2cc1OC | FLT3 | – | 1 µM | 79%
Cn1cnc(Br)c1C1=CN(c2ncnc3[nH]cnc23)CCS1 | FLT3 | radiometric | 50 nM | 16.8%
COc1cc2ncnc(Nc3ccc(Oc4ccccc4)c(C)c3C)c2cc1OC | Receptor-type tyrosine-protein kinase FLT3 (FLT3, Homo sapiens, UniProt P36888, D835Y) | – | 1 µM | 2%
CNc1cccc2cc(C(=O)Nc3ccc(C(=O)O)cc3)c(=O)[nH]c12 | FLT3 | – | 10 µM | 7.9%
C=CC(=O)Nc1cc(Nc2nccc(Nc3cc(Cl)c(F)cc3C(C)(C)O)n2)c(OC)cc1N1CC[C@@H](N(C)C)C1 | FLT3 | – | 1 µM | 16%
CN(C)C1CCN(CC#Cc2nn(C3CCCC3)c3nc(NCc4ccccc4)ncc23)C1 (centres unmarked) | FLT3 | FRET | 1 µM | 24%
CS(=O)(=O)Nc1cccc(-c2csc(NC(=O)CSc3nc4nccnc4c(=O)n3CCc3ccccc3)n2)c1 | FLT3 | – | 10 µM | 8%
